Laboratory results: ChEMBL document CHEMBL3813699, “Structure-Activity Relationships of a Diverse Class of Halogenated Phenazines That Targets Persistent, Antibiotic-Tolerant Bacterial Biofilms and Mycobacterium tuberculosis” (J Med Chem, 2016)
Converted amounts (≈) assume the structure as drawn.

Legend:
[1] = Induction of hemolysis in human RBC at 200 uM incubated for 1 hr; format: cell-based, Erythrocyte; conditions: red blood cells, read-out: Activity
Procedure, shortened: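 Human RBCs (EDTA), washed three times in Tris-buffered saline pH 7.2; 2% hRBC with compound at final 200 µM, 1 h 37 °C; supernatant OD405; % hemolysis relative to DMSO (0%) and Triton X (100%).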

Staphylococcus aureus [2] = assay: Antibacterial activity against methicillin-resistant Staphylococcus aureus clinical isolate 2 incubated for 16 to 18 hrs by broth microdilution method; format: functional
Enterococcus faecium [3] = assay: Antibiofilm activity against […]-resistant Enterococcus faecium ATCC 700221 assessed as biofilm eradication incubated for 24 hrs by CBD assay; format: functional; conditions: for MBC: Enterococcus faecium, ATCC 700221, 24 h
Procedure, shortened: (§1)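 Calgary Biofilm Device: pegs inoculated with mid-log culture diluted 1,000-fold in TSB + 0.5% glucose, 24 h 37 °C; washed pegs challenged with 2-fold dilutions 24 h 37 °C; pegs moved to fresh TSBG 24 h; MBEC = lowest concentration leaving no turbidity; 2–6 independent experiments.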

Staphylococcus aureus [4] = assay: Antibiofilm activity against methicillin-resistant Staphylococcus aureus BAA-1707 assessed as biofilm eradication incubated for 24 hrs by CBD assay; format: functional; conditions: for MBC: Staphylococcus aureus, BAA-1707, 24 h; procedure, shortened: as §1
Staphylococcus aureus [5] = assay: Antibiofilm activity against methicillin-resistant Staphylococcus aureus isolate 2 assessed as biofilm eradication incubated for 24 hrs by CBD assay; format: functional; conditions: for MBC: Staphylococcus aureus, isolate 2, 24 h; procedure, shortened: as §1
Enterococcus faecium [6] = assay: Antibacterial activity against vancomycin-resistant Enterococcus faecium ATCC 700221 incubated for 16 to 18 hrs by broth microdilution method; format: functional
[7] = test system: Staphylococcus epidermidis; assay: Antibacterial activity against methicillin-resistant Staphylococcus epidermidis ATCC 35984 assessed as biofilm eradication incubated for 24 hrs by CBD assay; format: functional; conditions: for MBC: Staphylococcus epidermidis, ATCC 35984, 24 h; procedure, shortened: as §1
Staphylococcus aureus [8] = assay: Antibacterial activity against methicillin-resistant Staphylococcus aureus BAA-44 incubated for 16 to 18 hrs by broth microdilution method; format: functional
Staphylococcus aureus [9] = assay: Antibacterial activity against methicillin-resistant Staphylococcus aureus BAA-1707 incubated for 16 to 18 hrs by broth microdilution method; format: functional
[10] = test system: Staphylococcus epidermidis; assay: Antibacterial activity against methicillin-resistant Staphylococcus epidermidis ATCC 35984 incubated for 16 to 18 hrs by broth microdilution method; format: functional
[11] = test system: Staphylococcus epidermidis; assay: Antibacterial activity against Staphylococcus epidermidis ATCC 12228 incubated for 16 to 18 hrs by broth microdilution method; format: functional
[12] = test system: Mycobacterium tuberculosis; assay: Antibacterial activity against Mycobacterium tuberculosis H37Ra ATCC 25177 after 7 days by two-fold serial dilution method; format: functional; conditions: H37Ra ATCC 25177, 168 h
HeLa = assay: Cytotoxicity against human HeLa cells after 24 hrs by LDH release assay; format: cell-based
Procedure, shortened: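 HeLa in DMEM + 10% FBS, 37 °C 5% CO2, at 70–80% confluence treated with 25, 50, 100 µM for 24 h; DMSO vehicle; Triton X-100 2% v/v max-LDH control, medium-only negative; supernatant with LDH reaction mix 30 min room temperature, stopped, absorbance 490 nm.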

Staphylococcus aureus [13] = assay: Antibacterial activity against methicillin-resistant Staphylococcus aureus clinical isolate 2 incubated for 16 hrs by broth microdilution method; format: functional; conditions: isolate 2, 16 h
Staphylococcus aureus [14] = assay: Antibacterial activity against methicillin-resistant Staphylococcus aureus clinical isolate 2 incubated for 16 hrs by broth microdilution method in presence of Fe2+; format: functional; conditions: isolate 2, 16 h

Row | SMILES | hemolysis at 1 h, 200 µM [1] [%] | MIC (Staphylococcus aureus [2]) [µM] | MBEC (Enterococcus faecium [3]) [µM] | MBC (Enterococcus faecium [3]) [µM] | MBEC (Staphylococcus aureus [4]) [µM] | MBC (Staphylococcus aureus [4]) [µM] | MBEC (Staphylococcus aureus [5]) [µM] | MBC (Staphylococcus aureus [5]) [µM] | MIC (Enterococcus faecium [6]) [µM] | MBEC [7] [µM] | MBC [7] [µM] | MIC (Staphylococcus aureus [8]) [µM] | MIC (Staphylococcus aureus [9]) [µM] | MIC [10] [µM] | MIC [11] [µM] | MIC [12] [µM] | IC50 (HeLa) [µM] | MIC (Staphylococcus aureus [13]) [µM] | MIC (Staphylococcus aureus [14]) [µM]
1 | CCCCc1cc(Br)c(O)c2nc3ccccc3nc12 | 11.5 | 3.13 (≈ 1.04 µg/mL) | 2 | 2 (≈ 0.662 µg/mL) | 62.5 | 46.9 (≈ 15.5 µg/mL) | 188 | 46.9 (≈ 15.5 µg/mL) | 0.78 (≈ 0.258 µg/mL) | 23.5 | 11.7 (≈ 3.88 µg/mL) | – | – | – | – | – | – | – | –
2 | Oc1c(I)cc(Cl)c2nc3ccccc3nc12 | ≤ 1 | 25 (≈ 8.91 µg/mL) | – | – | – | – | 250 | 93.8 (≈ 33.4 µg/mL) | 6.25 (≈ 2.23 µg/mL) | 250 | 125 (≈ 44.6 µg/mL) | 12.5 (≈ 4.46 µg/mL) | 3.13 (≈ 1.12 µg/mL) | 25 (≈ 8.91 µg/mL) | 25 (≈ 8.91 µg/mL) | – | – | – | –
3 | Oc1c(Br)cc(Br)c2nc3cc(Br)c(Br)cc3nc12 | ≤ 1 | 6.25 (≈ 3.2 µg/mL) | 0.39 | 0.39 (≈ 0.2 µg/mL) | 50 | 6.25 (≈ 3.2 µg/mL) | – | – | 0.39 (≈ 0.2 µg/mL) | 6.25 | 1.56 (≈ 0.798 µg/mL) | 25 (≈ 12.8 µg/mL) | 12.5 (≈ 6.4 µg/mL) | – | 0.08 (≈ 0.0409 µg/mL) | > 50 | > 100 | – | –
4 | CC(=O)NC[C@H]1CN(c2ccc(N3CCOCC3)c(F)c2)C(=O)O1 [LINEZOLID] | ≤ 1 | 3.13 (≈ 1.06 µg/mL) | – | – | >2000 | 31.3 (≈ 10.6 µg/mL) | – | – | 3.13 (≈ 1.06 µg/mL) | – | – | – | 12.5 (≈ 4.22 µg/mL) | 3.13 (≈ 1.06 µg/mL) | – | – | – | 6.25 (≈ 2.11 µg/mL) | 6.25
5 | CCCCCCCCCC(=O)N[C@@H](Cc1c[nH]c2ccccc12)C(=O)N[C@H](CC(N)=O)C(=O)N[C@@H](CC(=O)O)C(=O)N[C@@H]1C(=O)NCC(=O)N[C@@H](CCCN)C(=O)N[C@@H](CC(=O)O)C(=O)N[C@H](C)C(=O)N[C@@H](CC(=O)O)C(=O)NCC(=O)N[C@H](CO)C(=O)N[C@@H]([C@H](C)CC(=O)O)C(=O)N[C@@H](CC(=O)c2ccccc2N)C(=O)O[C@@H]1C [DAPTOMYCIN] | 1.7 | – | – | – | – | – | – | – | – | – | – | – | – | – | – | – | – | – | –
6 | Oc1c(Cl)cc(I)c2nc3ccccc3nc12 | 5.1 | 1.56 (≈ 0.556 µg/mL) | – | – | – | – | 125 | 15.6 (≈ 5.56 µg/mL) | 6.25 (≈ 2.23 µg/mL) | – | – | 1.56 (≈ 0.556 µg/mL) | 1.56 (≈ 0.556 µg/mL) | 1.56 (≈ 0.556 µg/mL) | 1.56 (≈ 0.556 µg/mL) | – | > 100 | – | –
7 | Oc1c(I)cc(I)c2nc3ccccc3nc12 | ≤ 1 | 3.13 (≈ 1.4 µg/mL) | 15.6 | 23.5 (≈ 10.5 µg/mL) | – | – | 93.8 | 31.3 (≈ 14 µg/mL) | 6.25 (≈ 2.8 µg/mL) | 23.5 | 31.3 (≈ 14 µg/mL) | 3.13 (≈ 1.4 µg/mL) | 3.13 (≈ 1.4 µg/mL) | 1.17 (≈ 0.524 µg/mL) | 1.56 (≈ 0.699 µg/mL) | – | > 100 | – | –
